pIC50: −log10 of the molar value.
Test system: DU-145
Assay: Cytotoxicity against human DU145 cells after 2 days by automatic ELISA reader system
Type: functional, cell-based
Settings: DU-145, 48 h
Procedure, shortened: (§1)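 Cells seeded at 2–4 × 10⁴ per well and grown overnight in medium with 10% FBS, 5% CO₂, 37 °C. Compound added on day 2; on day 4 CCK-8 solution added and incubated a further 4 h. Absorbance read at 450 nm and fitted to a four-parameter logistic equation for IC₅₀.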

Row | Compound | pIC50
1 | Oc1cccc(-c2cc(-c3ccccc3)cc(-c3ccco3)n2)c1 | 4.84
2 | Oc1ccc(-c2cc(-c3ccccc3)cc(-c3ccsc3)n2)cc1 | 5.07
3 | Oc1ccc(-c2cc(-c3ccccc3)cc(-c3cccnc3)n2)cc1 | 5.08
4 | Oc1cccc(-c2cc(-c3ccccc3)nc(-c3ccco3)c2)c1 | 4.46
5 | Oc1cccc(-c2cc(-c3ccccc3)nc(-c3ccncc3)c2)c1 | 4.74
6 | Oc1ccc(-c2cc(-c3ccccc3)cc(-c3cccs3)n2)cc1 | 5.43
7 | COc1cc([C@@H]2c3cc4c(cc3[C@@H](O[C@@H]3O[C@@H]5CO[C@@H](C)O[C@H]5[C@H](O)[C@H]3O)[C@H]3COC(=O)[C@H]23)OCO4)cc(OC)c1O [ETOPOSIDE] | 6.30
8 | Oc1cccc(-c2cc(-c3ccccc3)cc(-c3cccc(O)c3)n2)c1 | 4.60
9 | Oc1ccc(-c2cc(-c3ccccc3)nc(-c3ccco3)c2)cc1 | 5.07

Test system: HCT-15
Assay: Cytotoxicity against human HCT15 cells after 2 days by automatic ELISA reader system
Type: functional, cell-based
Settings: HCT-15, 48 h
Procedure, shortened: as §1

Row | Compound | pIC50
10 | Oc1cccc(-c2cc(-c3ccccc3)cc(-c3ccco3)n2)c1 | 4.87
11 | Oc1ccc(-c2cc(-c3ccccc3)cc(-c3ccsc3)n2)cc1 | 5.96
12 | Oc1ccc(-c2cc(-c3ccccc3)cc(-c3cccnc3)n2)cc1 | 4.82
13 | Oc1cccc(-c2cc(-c3ccccc3)nc(-c3ccco3)c2)c1 | 4.86
14 | Oc1cccc(-c2cc(-c3ccccc3)nc(-c3ccncc3)c2)c1 | 4.73
15 | Oc1ccc(-c2cc(-c3ccccc3)cc(-c3cccs3)n2)cc1 | 4.90
16 | Oc1cccc(-c2cc(-c3ccccc3)cc(-c3cccc(O)c3)n2)c1 | 4.74
17 | Oc1ccc(-c2cc(-c3ccccc3)nc(-c3ccco3)c2)cc1 | 5.29

Test system: HL-60
Assay: Cytotoxicity against human HL60 cells after 2 days by automatic ELISA reader system
Type: functional, cell-based
Settings: HL-60, 48 h
Procedure, shortened: as §1

Row | Compound | pIC50
18 | Oc1cccc(-c2cc(-c3ccccc3)cc(-c3ccco3)n2)c1 | 5.00
19 | Oc1ccc(-c2cc(-c3ccccc3)cc(-c3ccsc3)n2)cc1 | 5.44
20 | Oc1ccc(-c2cc(-c3ccccc3)cc(-c3cccnc3)n2)cc1 | 5.39
21 | Oc1cccc(-c2cc(-c3ccccc3)nc(-c3ccco3)c2)c1 | 4.62
22 | Oc1cccc(-c2cc(-c3ccccc3)nc(-c3ccncc3)c2)c1 | 4.90
23 | Oc1ccc(-c2cc(-c3ccccc3)cc(-c3cccs3)n2)cc1 | 5.77
24 | COc1cc([C@@H]2c3cc4c(cc3[C@@H](O[C@@H]3O[C@@H]5CO[C@@H](C)O[C@H]5[C@H](O)[C@H]3O)[C@H]3COC(=O)[C@H]23)OCO4)cc(OC)c1O [ETOPOSIDE] | 6.00
25 | Oc1cccc(-c2cc(-c3ccccc3)cc(-c3cccc(O)c3)n2)c1 | 4.78
26 | Oc1ccc(-c2cc(-c3ccccc3)nc(-c3ccco3)c2)cc1 | 4.86

Molecular target: DNA topoisomerase 2-alpha (Homo sapiens) (UniProt P11388)
Assay: Inhibition of human recombinant TOP2A-mediated relaxation of supercoiled Escherichia coli pBR322 DNA at 100 uM after 30 mins by transillumination
Settings: not given
Procedure, shortened: (§2)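 200 ng supercoiled pBR322 with topo II, ± compound, 30 °C for 30 min. Buffer was 10 mM Tris–HCl pH 7.9, 50 mM NaCl, 5 mM MgCl₂, 1 mM EDTA, 1 mM ATP, BSA. Stopped with 7 mM EDTA, then 1% agarose gel in TAE at 25 V for 4 h. Ethidium bromide stain, UV transillumination, supercoiled DNA quantitated.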

DNA topoisomerase 2-alpha (Homo sapiens), sequence (P11388 whole entry): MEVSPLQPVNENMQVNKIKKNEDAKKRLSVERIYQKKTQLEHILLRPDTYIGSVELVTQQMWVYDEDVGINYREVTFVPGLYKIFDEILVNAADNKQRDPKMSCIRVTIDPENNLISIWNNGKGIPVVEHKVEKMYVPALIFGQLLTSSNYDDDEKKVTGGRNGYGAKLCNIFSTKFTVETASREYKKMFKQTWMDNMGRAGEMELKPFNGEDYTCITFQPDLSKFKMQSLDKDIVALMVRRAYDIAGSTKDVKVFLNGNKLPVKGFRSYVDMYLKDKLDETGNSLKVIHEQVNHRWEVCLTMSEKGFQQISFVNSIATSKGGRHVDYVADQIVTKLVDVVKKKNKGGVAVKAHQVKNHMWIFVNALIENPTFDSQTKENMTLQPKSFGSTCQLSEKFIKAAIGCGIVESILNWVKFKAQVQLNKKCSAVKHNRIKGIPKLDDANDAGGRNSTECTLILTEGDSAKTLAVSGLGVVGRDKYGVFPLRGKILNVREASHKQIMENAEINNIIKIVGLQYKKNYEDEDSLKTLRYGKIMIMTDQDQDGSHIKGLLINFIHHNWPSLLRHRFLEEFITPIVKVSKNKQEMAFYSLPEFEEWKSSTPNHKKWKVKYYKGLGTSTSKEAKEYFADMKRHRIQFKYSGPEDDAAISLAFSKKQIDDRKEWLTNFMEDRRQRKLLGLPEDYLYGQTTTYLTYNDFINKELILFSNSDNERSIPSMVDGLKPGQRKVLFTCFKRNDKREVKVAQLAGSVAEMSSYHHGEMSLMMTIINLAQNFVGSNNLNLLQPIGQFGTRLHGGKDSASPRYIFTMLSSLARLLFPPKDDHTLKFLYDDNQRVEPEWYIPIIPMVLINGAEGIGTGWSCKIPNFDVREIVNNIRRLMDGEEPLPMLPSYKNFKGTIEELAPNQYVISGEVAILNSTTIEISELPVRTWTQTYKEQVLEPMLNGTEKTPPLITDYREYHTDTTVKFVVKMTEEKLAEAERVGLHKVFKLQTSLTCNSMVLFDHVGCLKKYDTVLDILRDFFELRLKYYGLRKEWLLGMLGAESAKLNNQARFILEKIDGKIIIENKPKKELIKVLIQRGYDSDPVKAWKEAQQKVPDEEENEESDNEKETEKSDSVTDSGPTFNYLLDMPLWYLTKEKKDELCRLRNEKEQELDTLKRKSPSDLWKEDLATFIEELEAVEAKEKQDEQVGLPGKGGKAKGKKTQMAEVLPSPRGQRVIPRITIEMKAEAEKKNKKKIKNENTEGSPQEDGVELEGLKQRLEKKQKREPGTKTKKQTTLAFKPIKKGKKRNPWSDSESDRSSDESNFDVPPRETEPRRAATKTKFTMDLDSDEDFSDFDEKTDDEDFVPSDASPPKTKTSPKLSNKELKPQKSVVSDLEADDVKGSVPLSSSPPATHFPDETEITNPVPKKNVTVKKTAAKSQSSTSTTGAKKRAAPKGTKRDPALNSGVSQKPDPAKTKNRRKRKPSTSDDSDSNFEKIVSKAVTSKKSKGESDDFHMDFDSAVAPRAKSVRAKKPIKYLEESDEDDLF

Row | Compound | inhibition [%]
27 | Oc1cccc(-c2cc(-c3ccccc3)cc(-c3ccco3)n2)c1 | 51.6
28 | Oc1ccc(-c2cc(-c3ccccc3)cc(-c3ccsc3)n2)cc1 | 38.3
29 | Oc1ccc(-c2cc(-c3ccccc3)cc(-c3cccnc3)n2)cc1 | 18.6
30 | Oc1cccc(-c2cc(-c3ccccc3)nc(-c3ccco3)c2)c1 | 47.5
31 | Oc1cccc(-c2cc(-c3ccccc3)nc(-c3ccncc3)c2)c1 | 42.8
32 | Oc1ccc(-c2cc(-c3ccccc3)cc(-c3cccs3)n2)cc1 | 35.4
33 | Oc1cccc(-c2cc(-c3ccccc3)cc(-c3cccc(O)c3)n2)c1 | 86.5
34 | Oc1ccc(-c2cc(-c3ccccc3)nc(-c3ccco3)c2)cc1 | 30.2

Molecular target: DNA topoisomerase 2-alpha (Homo sapiens) (UniProt P11388)
Assay: Inhibition of human recombinant TOP2A-mediated relaxation of supercoiled Escherichia coli pBR322 DNA at 20 uM after 30 mins by transillumination
Settings: not given
Procedure, shortened: as §2

Row | Compound | inhibition [%]
35 | Oc1cccc(-c2cc(-c3ccccc3)cc(-c3ccco3)n2)c1 | 38.6
36 | Oc1ccc(-c2cc(-c3ccccc3)cc(-c3ccsc3)n2)cc1 | 8.3
37 | Oc1cccc(-c2cc(-c3ccccc3)nc(-c3ccco3)c2)c1 | 31.1
38 | Oc1cccc(-c2cc(-c3ccccc3)nc(-c3ccncc3)c2)c1 | 32.7
39 | Oc1ccc(-c2cc(-c3ccccc3)cc(-c3cccs3)n2)cc1 | 1.3
40 | COc1cc([C@@H]2c3cc4c(cc3[C@@H](O[C@@H]3O[C@@H]5CO[C@@H](C)O[C@H]5[C@H](O)[C@H]3O)[C@H]3COC(=O)[C@H]23)OCO4)cc(OC)c1O [ETOPOSIDE] | 30.4
41 | Oc1cccc(-c2cc(-c3ccccc3)cc(-c3cccc(O)c3)n2)c1 | 49
42 | Oc1ccc(-c2cc(-c3ccccc3)nc(-c3ccco3)c2)cc1 | 10.3

Molecular target: T1, DNA topoisomerase 1 (Homo sapiens) (UniProt P11387)
T1 sequence (whole entry): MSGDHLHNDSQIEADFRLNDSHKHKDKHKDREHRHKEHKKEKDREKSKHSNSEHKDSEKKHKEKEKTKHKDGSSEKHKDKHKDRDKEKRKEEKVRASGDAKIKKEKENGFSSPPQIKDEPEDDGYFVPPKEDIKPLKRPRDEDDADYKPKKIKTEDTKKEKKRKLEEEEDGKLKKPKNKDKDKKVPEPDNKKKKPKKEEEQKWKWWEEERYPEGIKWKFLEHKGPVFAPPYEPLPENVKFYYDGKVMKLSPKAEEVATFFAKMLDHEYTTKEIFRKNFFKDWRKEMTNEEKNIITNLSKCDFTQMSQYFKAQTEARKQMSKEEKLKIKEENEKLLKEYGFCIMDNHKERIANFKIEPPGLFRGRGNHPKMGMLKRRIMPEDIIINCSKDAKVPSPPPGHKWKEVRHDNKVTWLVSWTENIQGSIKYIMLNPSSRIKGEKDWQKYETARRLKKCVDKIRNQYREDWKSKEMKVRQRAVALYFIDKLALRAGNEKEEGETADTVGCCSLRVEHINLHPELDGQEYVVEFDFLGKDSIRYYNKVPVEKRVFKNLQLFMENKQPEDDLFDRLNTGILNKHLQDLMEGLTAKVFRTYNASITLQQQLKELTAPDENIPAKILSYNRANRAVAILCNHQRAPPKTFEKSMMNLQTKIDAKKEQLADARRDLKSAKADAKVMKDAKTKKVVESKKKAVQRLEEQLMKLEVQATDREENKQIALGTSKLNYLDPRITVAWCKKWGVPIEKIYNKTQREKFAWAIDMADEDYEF
Assay: Inhibition of human recombinant TOP1-mediated relaxation of supercoiled Escherichia coli pBR322 DNA at 100 uM after 30 mins by transillumination
Settings: not given
Procedure, shortened: (§3)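 Relaxation assay: 100 ng supercoiled pBR322 with 0.4 units recombinant human topo I, ± compound (DMSO stocks 20 mM), 37 °C, 30 min. Buffer was 10 mM Tris–HCl pH 7.9, 150 mM NaCl, 0.1% BSA, 1 mM spermidine, 5% glycerol. Stopped with sarcosyl/bromophenol blue/glycerol, then 1% agarose gel in TAE at 15 V for 7 h. Ethidium bromide stain, UV transillumination, bands quantitated by densitometry.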

Row | Compound | inhibition [%]
43 | Oc1cccc(-c2cc(-c3ccccc3)cc(-c3ccco3)n2)c1 | 10.2
44 | Oc1ccc(-c2cc(-c3ccccc3)cc(-c3ccsc3)n2)cc1 | 20.4
45 | Oc1ccc(-c2cc(-c3ccccc3)cc(-c3cccnc3)n2)cc1 | 44
46 | Oc1cccc(-c2cc(-c3ccccc3)nc(-c3ccco3)c2)c1 | 48.8
47 | Oc1cccc(-c2cc(-c3ccccc3)nc(-c3ccncc3)c2)c1 | 60.8
48 | Oc1ccc(-c2cc(-c3ccccc3)cc(-c3cccs3)n2)cc1 | 4.9
49 | Oc1cccc(-c2cc(-c3ccccc3)cc(-c3cccc(O)c3)n2)c1 | 67.2
50 | Oc1ccc(-c2cc(-c3ccccc3)nc(-c3ccco3)c2)cc1 | 5

Molecular target: T1, DNA topoisomerase 1 (Homo sapiens)
Assay: Inhibition of human recombinant TOP1-mediated relaxation of supercoiled Escherichia coli pBR322 DNA at 20 uM after 30 mins by transillumination
Settings: not given
Procedure, shortened: as §3

Row | Compound | inhibition [%]
51 | Oc1cccc(-c2cc(-c3ccccc3)cc(-c3ccco3)n2)c1 | 0
52 | Oc1ccc(-c2cc(-c3ccccc3)cc(-c3cccnc3)n2)cc1 | 0.9
53 | Oc1cccc(-c2cc(-c3ccccc3)nc(-c3ccco3)c2)c1 | 3.5
54 | Oc1cccc(-c2cc(-c3ccccc3)nc(-c3ccncc3)c2)c1 | 0.9
55 | Oc1cccc(-c2cc(-c3ccccc3)cc(-c3cccc(O)c3)n2)c1 | 10.5

Test system: MDA-MB-231
Assay: Cytotoxicity against human MDA-MB-231 cells after 2 days by automatic ELISA reader system
Type: functional, cell-based
Settings: MDA-MB-231, 48 h
Procedure, shortened: as §1

Row | Compound | pIC50
56 | Oc1cccc(-c2cc(-c3ccccc3)cc(-c3ccco3)n2)c1 | 4.86
57 | Oc1ccc(-c2cc(-c3ccccc3)cc(-c3ccsc3)n2)cc1 | 5.24
58 | Oc1ccc(-c2cc(-c3ccccc3)cc(-c3cccnc3)n2)cc1 | 5.66
59 | Oc1cccc(-c2cc(-c3ccccc3)nc(-c3ccco3)c2)c1 | 4.68
60 | Oc1cccc(-c2cc(-c3ccccc3)nc(-c3ccncc3)c2)c1 | 4.91
61 | Oc1ccc(-c2cc(-c3ccccc3)cc(-c3cccs3)n2)cc1 | 5.62
62 | COc1cc([C@@H]2c3cc4c(cc3[C@@H](O[C@@H]3O[C@@H]5CO[C@@H](C)O[C@H]5[C@H](O)[C@H]3O)[C@H]3COC(=O)[C@H]23)OCO4)cc(OC)c1O [ETOPOSIDE] | 6.15
63 | Oc1cccc(-c2cc(-c3ccccc3)cc(-c3cccc(O)c3)n2)c1 | 4.89
64 | Oc1ccc(-c2cc(-c3ccccc3)nc(-c3ccco3)c2)cc1 | 6.00

Test system: HeLa
Assay: Cytotoxicity against human HeLa cells after 2 days by automatic ELISA reader system
Type: functional, cell-based
Settings: 48 h
Procedure, shortened: as §1

Row | Compound | pIC50
65 | Oc1cccc(-c2cc(-c3ccccc3)cc(-c3ccco3)n2)c1 | 5.03
66 | Oc1ccc(-c2cc(-c3ccccc3)cc(-c3ccsc3)n2)cc1 | 4.76
67 | Oc1ccc(-c2cc(-c3ccccc3)cc(-c3cccnc3)n2)cc1 | 4.87
68 | Oc1cccc(-c2cc(-c3ccccc3)nc(-c3ccco3)c2)c1 | 4.96
69 | Oc1cccc(-c2cc(-c3ccccc3)nc(-c3ccncc3)c2)c1 | 4.83
70 | Oc1ccc(-c2cc(-c3ccccc3)cc(-c3cccs3)n2)cc1 | 5.77
71 | COc1cc([C@@H]2c3cc4c(cc3[C@@H](O[C@@H]3O[C@@H]5CO[C@@H](C)O[C@H]5[C@H](O)[C@H]3O)[C@H]3COC(=O)[C@H]23)OCO4)cc(OC)c1O [ETOPOSIDE] | 5.85
72 | Oc1cccc(-c2cc(-c3ccccc3)cc(-c3cccc(O)c3)n2)c1 | 4.88
73 | Oc1ccc(-c2cc(-c3ccccc3)nc(-c3ccco3)c2)cc1 | 5.35

Source: ChEMBL document CHEMBL1157776, “Synthesis, topoisomerase I and II inhibitory activity, cytotoxicity, and structure-activity relationship study of hydroxylated 2,4-diphenyl-6-aryl pyridines” (Bioorg Med Chem, 2010)
